System: not listed separately
Test: Compound was screened for their ability to potentiate [Ca2+] release induced by cADRP(an endogenous modulator of ryanodine receptor) in sea urchin egg homogenates at a concentration of 2 mM
Assay type: functional, tissue-based
In short: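 Lytechinus pictus egg homogenate (2.5%, from 50% stocks), Ca2+-loaded 3 h at room temperature in Glu-IM (pH 7.2) with 0.5 mM ATP, phosphocreatine/creatine phosphokinase, oligomycin, antimycin, azide and 3 μM fluo-3. Fluo-3 fluorescence (ex 490/em 535 nm) read at 17 °C. Methylxanthine at 2 mM added 1 min before a daily-chosen, slightly active cADPR concentration. Caffeine run daily as standard.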

SMILES | Potentiation
Cn1c(=O)c2[nH]cnc2n(C)c1=O | 95.3%
O=c1[nH]c(=O)c2nc[nH]c2[nH]1 | 41%

System: not listed separately
Test: compound was screened for their ability to potentiate [Ca2+] release induced by cADRP(an endogenous modulator of ryanodine receptor) in sea urchin egg homogenates at a concentration 1 mM
Assay type: functional, tissue-based
In short: (§1)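 Lytechinus pictus egg homogenate (2.5%, from 50% stocks) in Glu-IM (pH 7.2, Hepes). It was Ca2+-loaded for 3 h at room temperature with 0.5 mM ATP, creatine kinase/phosphocreatine, oligomycin, antimycin, azide and 3 μM fluo-3. Fluo-3 fluorescence (ex 490/em 535 nm) was read at 17 °C. Methylxanthine was added 1 min before a slightly releasing cADPR concentration chosen from each experiment's cADPR concentration–response curve. Caffeine was run daily as standard.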

Potentiation | SMILES
100% | Cn1c(=O)c2c(ncn2C)n(C)c1=O [CAFFEINE]

System: not listed separately
Test: compound was screened for their ability to potentiate [Ca2+] release induced by cADRP(an endogenous modulator of ryanodine receptor) in sea urchin egg homogenates at a concentration 2 mM
Assay type: functional, tissue-based
In short: as §1

Potentiation | SMILES
28.7% | Cn1c(=O)c2ncn(C)c2n(C)c1=O

System: not listed separately
Test: Calcium release at 2 mM as percent of 1 mM caffeine effect

SMILES | Activity
Cn1c(=O)c2c(ncn2C)n(C)c1=O [CAFFEINE] | 100%

System: Lytechinus pictus
Test: Percent of 1 mM Caffeine effect to release [Ca2+] at 1 mM in sea urchin egg homogenate

SMILES | Activity
Cn1c(=O)c2c(ncn2CCCCCCO)n(C)c1=O | 97%
CCOC(=O)CCCCCn1c(=O)c2c(ncn2C)n(C)c1=O | 103%
Cn1c(=O)c2c(ncn2CC(=O)O)n(C)c1=O [ACEFYLLINE] | 1.4%
CC(O)CCCCCCn1cnc2c1c(=O)n(C)c(=O)n2C (stereo not drawn) | 98%
CC(=O)CCCCCCCCn1cnc2c1c(=O)n(C)c(=O)n2C | 62%
C#CCn1c(=O)c2c(ncn2CCCCCCC(C)=O)n(C)c1=O | 98%
Cn1c(=O)c2c(ncn2CCCCCC(=O)O)n(C)c1=O | 9.4%
Cn1c(=O)c2c(ncn2CCCCCCCCCCO)n(C)c1=O | 113%
CCOC(=O)CCCCCn1cnc2c1c(=O)n(C)c(=O)n2C | 145%
CCOC(=O)Cn1cnc2c1c(=O)n(C)c(=O)n2C | 87%
Cn1cnc2c1c(=O)n(CCCCCC(=O)O)c(=O)n2C | 61%

System: Lytechinus pictus
Test: Calcium release in sea urchin egg homogenate at 2 mM as percent of 1 mM caffeine effect

SMILES | Activity
CC(=O)CCCn1cnc2c1c(=O)n(CC(C)=O)c(=O)n2C | 6.7%
CC(=O)CCCCCn1c(=O)c2c(ncn2C)n(C)c1=O | 96%
Cn1c(=O)c2nc[nH]c2n(C)c1=O.O [THEOPHYLLINE] | 106%
Cn1c(=O)c2c(ncn2CCCCCc2ccccc2)n(C)c1=O | 70%
CC(=O)CCCCn1cnc2c1c(=O)n(C)c(=O)n2C [LOMIFYLLINE] | 65%
CC(=O)CCCCCCn1c(=O)c2c(ncn2C)n(C)c1=O | 76%
CC(=O)CCn1cnc2c1c(=O)n(C)c(=O)n2C | 97%
CC(=O)CCCn1c(=O)c2c(ncn2C)n(C)c1=O | 37%
CC(=O)CCCCCCn1cnc2c1c(=O)n(C)c(=O)n2C | 112%
CC(O)CCCCCn1c(=O)c2c(ncn2C)n(C)c1=O (stereo not drawn) | 54%
CC(=O)CCCCCn1c(=O)c2c(ncn2CCCCCC(C)=O)n(C)c1=O | 54%
CC(=O)Cn1c(=O)c2c(ncn2C)n(C)c1=O | 43%
C#CCn1c(=O)c2c(ncn2CCCC(C)=O)n(C)c1=O | 81%
CC(=O)CCn1c(=O)c2c(ncn2C)n(C)c1=O | 46%
Cn1c(=O)c2c(ncn2CCO)n(C)c1=O [ETOFYLLINE] | 43%
CC(=O)CCCn1cnc2c1c(=O)n(C)c(=O)n2C | 60%
CC(=O)CCCCCn1cnc2c1c(=O)n(C)c(=O)n2C | 107%
CC(O)Cn1c(=O)c2c(ncn2C)n(C)c1=O (stereo not drawn) [PROTHEOBROMINE] | 83%
CC(O)Cn1cnc2c1c(=O)n(C)c(=O)n2C (stereo not drawn) [PROXYPHYLLINE] | 47%
CC(O)CCCn1cnc2c1c(=O)n(C)c(=O)n2C (stereo not drawn) | 82%
Cn1c(=O)c2c(ncn2CCCCO)n(C)c1=O | 81%
CC(O)CCCn1c(=O)c2c(ncn2C)n(C)c1=O (stereo not drawn) | 59%
C=CCn1cnc2c1c(=O)n(C)c(=O)n2C | 100%
CC(=O)Cn1c(=O)c2c(ncn2CC(C)=O)n(C)c1=O | 17%
CC(=O)CCCCCn1c(=O)c2c(ncn2CCCC(C)=O)n(C)c1=O | 38%
CC(=O)Cn1cnc2c1c(=O)n(C)c(=O)n2C | 65%
CC(O)CCCCCn1cnc2c1c(=O)n(C)c(=O)n2C (stereo not drawn) | 105%
